Data published in ChEMBL document CHEMBL3525900, “Pharmacokinetics, distribution, and metabolism of [14C]sunitinib in rats, monkeys, and humans” (Drug Metab Dispos, 2012).

Columns and labels:
[1] = Drug concentration in male albino rat uveal tract assessed as radioactivity per gram of tissue at 20 mg/kg administered as single dose via gastric gavage measured after 6 hrs by autoradiographic analysis; type: ADME, organism-based; set-up: dose 20 mg/kg, dosed compound name [14C]Sunitinib; conditions: in vivo, po
[2] = Drug concentration in female albino rat uveal tract assessed as radioactivity per gram of tissue at 20 mg/kg administered as single dose via gastric gavage measured after 24 hrs by autoradiographic analysis; type: ADME, organism-based; set-up: dose 20 mg/kg, dosed compound name [14C]Sunitinib; conditions: in vivo, po
[3] = Drug recovery in urine of female Sprague-Dawley rat at 5 mg/kg, iv administered as single dose during 0 to 72 hrs by liquid scintillation counting; type: ADME, organism-based; set-up: dose 5 mg/kg, dosed compound name [14C]Sunitinib, route intravenous; conditions: in vivo
[4] = Drug concentration in female Lister Hooded pigmented rat salivary gland assessed as radioactivity per gram of tissue at 20 mg/kg administered as single dose via gastric gavage measured after 24 hrs by autoradiographic analysis; type: ADME, organism-based; set-up: dose 20 mg/kg, dosed compound name [14C]Sunitinib; conditions: in vivo, po
Summary of the method: (§1)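 Lister Hooded (pigmented) rats, ca 7-8 weeks old, acclimated 7 days, given [14C]sunitinib L-malate by gastric gavage at 20 mg/kg (15 mg freebase/kg, 100 µCi/kg). One male and one female killed by CO2 at 24, 72, 168 and 336 h. Carcasses frozen in solid CO2/hexane and embedded in frozen cellulose. 30 µm sagittal cryosections were freeze-dried. Tissue radioactivity measured by quantitative whole-body autoradiography against calibration standards, with background subtracted.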

[5] = test system: Small intestine; experiment: Drug concentration in female albino rat small intestine assessed as radioactivity per gram of tissue at 20 mg/kg administered as single dose via gastric gavage measured after 72 hrs by autoradiographic analysis; type: ADME, organism-based; set-up: dose 20 mg/kg, dosed compound name [14C]Sunitinib; conditions: in vivo, po
[6] = test system: Cynomolgus monkey; experiment: AUC (0 to infinity) as total radioactivity in female cynomolgus monkey plasma at 6 mg/kg, po administered as single dose by LC/MS/MS analysis; type: ADME, organism-based, Macaca fascicularis; set-up: time infinity, dose 6 mg/kg, dosed compound name [14C]Sunitinib, route oral; conditions: in vivo
Summary of the method: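 Cynomolgus monkeys of both sexes received one oral gavage of [14C]sunitinib L-malate at 6 mg/kg (37 µCi/kg). Femoral-vein blood was taken into heparin from 0.5 to 336 h. Plasma was kept cold and protected from light, then stored at -80 °C. Total radioactivity was by scintillation counting and sunitinib by methanol-extraction LC-MS-MS. Cmax was from raw data, t½ from the log-linear terminal slope, AUC(0-∞) by linear trapezoidal rule.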

[7] = test system: Heart; experiment: Drug concentration in male albino rat heart assessed as radioactivity per gram of tissue at 20 mg/kg administered as single dose via gastric gavage measured after 3 hrs by autoradiographic analysis; type: ADME, organism-based; set-up: dose 20 mg/kg, dosed compound name [14C]Sunitinib; conditions: in vivo, po
[8] = test system: Lung; experiment: Drug concentration in male Lister Hooded pigmented rat lung assessed as radioactivity per gram of tissue at 20 mg/kg administered as single dose via gastric gavage measured after 168 hrs by autoradiographic analysis; type: ADME, organism-based; set-up: dose 20 mg/kg, dosed compound name [14C]Sunitinib; conditions: in vivo, po
[9] = test system: Kidney; experiment: Drug concentration in male albino rat kidney assessed as radioactivity per gram of tissue at 20 mg/kg administered as single dose via gastric gavage measured after 6 hrs by autoradiographic analysis; type: ADME, organism-based; set-up: dose 20 mg/kg, dosed compound name [14C]Sunitinib; conditions: in vivo, po
[10] = test system: Ovary; experiment: Drug concentration in female albino rat ovary assessed as radioactivity per gram of tissue at 20 mg/kg administered as single dose via gastric gavage measured after 72 hrs by autoradiographic analysis; type: ADME, organism-based, Female gonad; set-up: dose 20 mg/kg, dosed compound name [14C]Sunitinib; conditions: in vivo, po
Summary of the method: (§2)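 Sprague Dawley albino rats, ca 7-8 weeks old, dosed once by gastric gavage with [14C]sunitinib L-malate (15 mg freebase/kg, 100 µCi/kg). One male and one female killed by CO2 at 3, 6, 24, 72 and 168 h. Carcasses frozen in solid CO2/hexane, embedded and cut into 30 µm sagittal sections, then freeze-dried. Radioactivity quantified by whole-body autoradiography against standards by regression, background subtracted.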

[11] = Drug concentration in female albino rat thyroid gland assessed as radioactivity per gram of tissue at 20 mg/kg administered as single dose via gastric gavage measured after 3 hrs by autoradiographic analysis; type: ADME, organism-based; set-up: dose 20 mg/kg, dosed compound name [14C]Sunitinib; conditions: in vivo, po
[12] = test system: Small intestine; experiment: Drug concentration in male albino rat small intestine assessed as radioactivity per gram of tissue at 20 mg/kg administered as single dose via gastric gavage measured after 6 hrs by autoradiographic analysis; type: ADME, organism-based; set-up: dose 20 mg/kg, dosed compound name [14C]Sunitinib; conditions: in vivo, po
[13] = test system: Adrenal; experiment: Drug concentration in female Lister Hooded pigmented rat adrenal assessed as radioactivity per gram of tissue at 20 mg/kg administered as single dose via gastric gavage measured after 24 hrs by autoradiographic analysis; type: ADME, organism-based; set-up: dose 20 mg/kg, dosed compound name [14C]Sunitinib; conditions: in vivo, po
Summary of the method: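 Pigmented Lister Hooded rats, 7-8 weeks old, received [14C]sunitinib L-malate by gavage at 20 mg/kg (15 mg freebase/kg, 100 µCi/kg). One rat per sex was killed by CO2 at each of 24, 72, 168 and 336 h. Carcasses were frozen in solid CO2/hexane and cut into 30 µm sagittal sections, then freeze-dried. Tissue radioactivity was quantified by whole-body autoradiography calibrated against standards by regression (LOQ 0.04–0.06 µg eq/g).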

[14] = test system: Small intestine; experiment: Drug concentration in male Lister Hooded pigmented rat small intestine assessed as radioactivity per gram of tissue at 20 mg/kg administered as single dose via gastric gavage measured after 24 hrs by autoradiographic analysis; type: ADME, organism-based; set-up: dose 20 mg/kg, dosed compound name [14C]Sunitinib; conditions: in vivo, po
[15] = test system: Spleen; experiment: Drug concentration in female albino rat spleen assessed as radioactivity per gram of tissue at 20 mg/kg administered as single dose via gastric gavage measured after 24 hrs by autoradiographic analysis; type: ADME, organism-based; set-up: dose 20 mg/kg, dosed compound name [14C]Sunitinib; conditions: in vivo, po
[16] = Drug recovery in feces of male Sprague-Dawley rat at 15 mg/kg, po administered as single dose during 0 to 72 hrs by liquid scintillation counting; type: ADME, organism-based; set-up: dose 15 mg/kg, dosed compound name [14C]Sunitinib, route oral; conditions: in vivo
[17] = test system: Spinal cord; experiment: Drug concentration in male albino rat spinal cord assessed as radioactivity per gram of tissue at 20 mg/kg administered as single dose via gastric gavage measured after 3 hrs by autoradiographic analysis; type: ADME, organism-based; set-up: dose 20 mg/kg, dosed compound name [14C]Sunitinib; conditions: in vivo, po
[18] = Drug concentration in female albino rat preputial gland assessed as radioactivity per gram of tissue at 20 mg/kg administered as single dose via gastric gavage measured after 6 hrs by autoradiographic analysis; type: ADME, organism-based; set-up: dose 20 mg/kg, dosed compound name [14C]Sunitinib; conditions: in vivo, po; summary of the method: as §2
[19] = Drug concentration in female albino rat lachrymal gland assessed as radioactivity per gram of tissue at 20 mg/kg administered as single dose via gastric gavage measured after 72 hrs by autoradiographic analysis; type: ADME, organism-based; set-up: dose 20 mg/kg, dosed compound name [14C]Sunitinib; conditions: in vivo, po; summary of the method: as §2
[20] = Drug concentration in female Lister Hooded pigmented rat lymph node assessed as radioactivity per gram of tissue at 20 mg/kg administered as single dose via gastric gavage measured after 24 hrs by autoradiographic analysis; type: ADME, organism-based; set-up: dose 20 mg/kg, dosed compound name [14C]Sunitinib; conditions: in vivo, po
Summary of the method: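 Sprague Dawley (albino) and Lister Hooded (pigmented) rats, ca 7-8 weeks old, 179-310 g, acclimated 7 days. Single gavage dose of [14C]sunitinib L-malate (15 mg freebase/kg, 100 µCi/kg). One male and one female killed by CO2 per time point: albino at 3, 6, 24, 72, 168 h; pigmented at 24, 72, 168, 336 h. Carcasses frozen in solid CO2/hexane, 30 µm sagittal sections freeze-dried. Tissue radioactivity read by quantitative whole-body autoradiography against regression of standards, mean background subtracted.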

[21] = test system: Spleen; experiment: Drug concentration in male albino rat spleen assessed as radioactivity per gram of tissue at 20 mg/kg administered as single dose via gastric gavage measured after 72 hrs by autoradiographic analysis; type: ADME, organism-based; set-up: dose 20 mg/kg, dosed compound name [14C]Sunitinib; conditions: in vivo, po
[22] = test system: Heart; experiment: Drug concentration in male albino rat heart assessed as radioactivity per gram of tissue at 20 mg/kg administered as single dose via gastric gavage measured after 24 hrs by autoradiographic analysis; type: ADME, organism-based; set-up: dose 20 mg/kg, dosed compound name [14C]Sunitinib; conditions: in vivo, po
[23] = test system: Small intestine; experiment: Drug concentration in male albino rat small intestine assessed as radioactivity per gram of tissue at 20 mg/kg administered as single dose via gastric gavage measured after 3 hrs by autoradiographic analysis; type: ADME, organism-based; set-up: dose 20 mg/kg, dosed compound name [14C]Sunitinib; conditions: in vivo, po
[24] = Drug concentration in female Lister Hooded pigmented rat uveal tract assessed as radioactivity per gram of tissue at 20 mg/kg administered as single dose via gastric gavage measured after 168 hrs by autoradiographic analysis; type: ADME, organism-based; set-up: dose 20 mg/kg, dosed compound name [14C]Sunitinib; conditions: in vivo, po; summary of the method: as §1
[25] = test system: Large intestine; experiment: Drug concentration in male albino rat large intestine assessed as radioactivity per gram of tissue at 20 mg/kg administered as single dose via gastric gavage measured after 3 hrs by autoradiographic analysis; type: ADME, organism-based; set-up: dose 20 mg/kg, dosed compound name [14C]Sunitinib; conditions: in vivo, po

Radiolabel recovery [1]: 5.08 ugequiv | Radiolabel recovery [2]: 0.61 ugequiv | Radiolabel recovery [3]: 9.1% | Radiolabel recovery [4]: 1.66 ugequiv | Radiolabel recovery [5]: 0.08 ugequiv | AUC [6]: 5692 ng.Eq.hr/ml | Radiolabel recovery [7]: 5.58 ugequiv | Radiolabel recovery [8]: 0.06 ugequiv | Radiolabel recovery [9]: 9.43 ugequiv | Radiolabel recovery [10]: 0.09 ugequiv | Radiolabel recovery [11]: 18.64 ugequiv | Radiolabel recovery [12]: 5.54 ugequiv | Radiolabel recovery [13]: 3.59 ugequiv | Radiolabel recovery [14]: 0.82 ugequiv | Radiolabel recovery [15]: 4.42 ugequiv | Radiolabel recovery [16]: 75.2% | Radiolabel recovery [17]: 0.19 ugequiv | Radiolabel recovery [18]: 14.48 ugequiv | Radiolabel recovery [19]: 0.25 ugequiv | Radiolabel recovery [20]: 1.14 ugequiv | Radiolabel recovery [21]: 0.2 ugequiv | Radiolabel recovery [22]: 0.36 ugequiv | Radiolabel recovery [23]: 8.91 ugequiv | Radiolabel recovery [24]: 276.19 ugequiv | Radiolabel recovery [25]: 6.05 ugequiv
SMILES: CCN(CC)CCNC(=O)c1c(C)[nH]c(/[14CH]=C2\C(=O)Nc3ccc(F)cc32)c1C.O=C(O)C[C@H](O)C(=O)O
